In the library only some 4.1% were active in any assay of this set; here they are far more common.
MC4R antag cAMP: antagonists of human melanocortin 4 receptor (MC4R); MC4R-expressing cells, MTII-stimulated cAMP, LANCE TR-FRET; inhibition, % at 6.5 µM; actives 0.48% (n = 360,000); AID 540295;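 active = inhibition above its plate's cutoff, the mean of tested wells on that plate plus 3 SD, cut at about 29% in these data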;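 note: 0% = Melanotan II alone and 100% = Melanotan II plus saturating MCL0020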
Target sequence (P32245 whole entry, looked up): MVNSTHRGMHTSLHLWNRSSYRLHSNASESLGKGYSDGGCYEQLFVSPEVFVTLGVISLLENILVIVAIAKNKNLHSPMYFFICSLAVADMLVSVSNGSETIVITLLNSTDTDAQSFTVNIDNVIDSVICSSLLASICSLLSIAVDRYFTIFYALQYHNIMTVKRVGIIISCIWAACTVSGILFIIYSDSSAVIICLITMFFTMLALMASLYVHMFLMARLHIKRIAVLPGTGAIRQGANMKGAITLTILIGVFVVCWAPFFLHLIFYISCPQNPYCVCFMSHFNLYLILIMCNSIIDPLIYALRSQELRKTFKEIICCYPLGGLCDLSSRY
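Material: U2OS-MC4R stable cell line | Reagent: Melanotan II challenge after compound preincubation | Doses: One concentration, 6.5 µM nominal | Incubation: 30-min compound preincubation, 1-h Melanotan II challenge, 1-h detection, room temperature | Signal: TR-FRET cAMP assay | Replicates: One well per compound, no replicates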
ATG4B inh: ATG4B (human) cysteine protease inhibition; ATG4B cleavage of LC3-PLA2, NBD-HPC fluorescence, 1 h; inhibition, % at 8.33 µM; actives 0.51% (n = 340,000); in the data active = inhibition above about 40%
MC4R barr agon: agonists of human melanocortin 4 receptor (MC4R) beta-arrestin; AID 540308; U2OS MC4R beta-arrestin complementation, luminescence; percent of melanotan II response, DMSO zero; actives 0.98% (n = 360,000); P32245; activation, % at 8.9 µM;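 active = activation above a per-plate cutoff, the mean activation of sample wells on that plate plus 3 SD, cut at about 8% in these data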
SMARCA2 activ: increases SMARCA2 function in MMTV reporter cells. MG213 cells, MMTV-luciferase reporter, dexamethasone, overnight. activation, % at 9.1 µM. AID 652017. actives 1% (n = 370,000); in the data active = activation above about 7.8%;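 note: 0% = vehicle wells and 100% = reference activator wells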
MPTP block: permeability transition pore inhibition; isolated mouse mitochondria, Ca2+ swelling absorbance, 30 min; inhibition, % at 10 µM; actives 1.4% (n = 360,000);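 active = inhibition of 50% or more, scaled per plate between neutral and stimulator controls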;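 note: 0% = DMSO wells given calcium and 100% = 1 mM EGTA wells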
Rh123 counter: Rhodamine 123 counter-screen of mitochondrial pore hits. shares compounds with MPTP block. isolated mitochondria, membrane potential, Rhodamine 123 fluorescence. inhibition, % at 10 µM. actives 78% (n = 5,000). AID 624504; in the data active = inhibition above about 22%;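 note: 0% = DMSO vehicle and 100% = positive control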
MPTP abs DR: dose response confirmation of mitochondrial permeability transition pore inhibitors. isolated mitochondria swelling, absorbance. IC50, µM. actives 58% (n = 780). shares compounds with MPTP block; in the data active = IC50 below about 20 µM
MPTP counter DR: MPTP inhibitor counter-screen activity, dose response; shares compounds with MPTP block; isolated mitochondria counterscreen, fluorescence read-out; IC50, µM; actives 49% (n = 780); in the data active = IC50 below about 80 µM
* marks the source's active call; other numbers are inactive results; i = inactive; . = no result given.

SMILES	MC4R antag cAMP	ATG4B inh	MC4R barr agon	SMARCA2 activ	MPTP block	Rh123 counter	others
COC(=O)CCN(Cc1ccc(OC)cc1OC)S(=O)(=O)c1ccccc1Br	.	.	.	0	.	.
CCOC(=O)[C@@]12CCCC=C1N(CCc1ccc(Cl)cc1)C(=O)[C@H]2CC(=O)NCc1ccccc1	.	.	.	-3	.	.
O=C(O)c1ccc(/C=N\Nc2ccc(S(=O)(=O)N3CCOCC3)cc2[N+](=O)[O-])cc1	9	-3	-1	-2	1	.
COC(=O)c1sccc1N/N=C/c1cccc(Oc2ccccc2)c1	6	-8	0	3	64*	-8	MPTP abs DR=i;MPTP counter DR=>80
CCN(CC)S(=O)(=O)c1ccc(NC(=O)Nc2cccc(C(F)(F)F)c2)cc1	3	3	0	-10	84*	74*
C#CCOCCOCCOCCNc1nc(N2CCN(C(=O)CCCCCCCCCCNC(=O)[C@H](CCCCN)n3cc(CCCC(=O)O)nn3)CC2)nc(N2CCN(C(=O)CCCCCCCCCCNC(=O)[C@H](CCCCN)n3cc(CCCC(=O)O)nn3)CC2)n1	-2	-24	-1	.	-2	.
O=C(NCC1CCCCC1)c1cc2ccccc2cc1O	2	19	3	-5	59*	81*
COCCNC(=O)c1cc2ncc(Br)cn2n1	6	10	-2	0	-1	.
Cc1ccc(OCCSCc2nnc(NC(=O)Nc3cccc(Cl)c3)s2)cc1	7	-10	5	-1	93*	85*
Cc1ccc(NC(=O)C2CCN(S(=O)(=O)c3cc([N+](=O)[O-])ccc3Cl)CC2)nc1	-8	-15	-2	-4	81*	80*
COc1cc(C2N=C(c3ccccc3)NO2)cc(Br)c1O (centres undefined)	7	3	-1	4	1	.
N/C(=N\OC(=O)Nc1cccc(C(F)(F)F)c1)c1ccno1	1	8	-2	-4	72*	94*
CC(C)(C)c1ccccc1OCCCCCNCCO	2	-3	-2	-4	90*	-15	MPTP abs DR=7.9*;MPTP counter DR=>80
CCC(C(=O)Nc1ccccc1N1CCCC1)c1cccc(Cl)c1 (centres undefined)	.	.	.	-2	.	.
C=CCN1C(=O)[C@@H](CC(=O)NCc2cccc3ccccc23)[C@]2(C(=O)OC)CCCCC=C12	.	.	.	-4	.	.
COC(=O)c1c(NC(=O)COC(=O)CCNS(=O)(=O)c2ccccc2)sc(C)c1C	9	-12	-2	-2	-1	.
O=C(NCCCCCCNC(=O)c1ccc(Br)s1)c1ccc(Br)s1	7	-5	7	0	54*	36*
C#CCNC(=O)C[C@@H]1C(=O)N(CCc2ccc(Cl)cc2)C2=CCCCC[C@]21C(=O)OC	.	.	.	-1	.	.
COc1cc(CNCCNC(=O)c2nonc2N)ccc1OCc1ccc(Cl)cc1	3	-18	0	0	83*	28*
Cc1ccc(-c2cc(C(=O)N=Nc3c(O)[nH]c4ccccc34)[nH]n2)cc1C	.	.	.	-3	.	.
N#Cc1cccc(-c2ccccc2C(=O)NC2CCCCN(Cc3ccc(Cl)cc3)C2=O)c1 (centres undefined)	.	.	.	-2	.	.
O=C1[C@H]2[C@@H](c3ccccc3)N[C@]3(CCCN(Cc4ccco4)C3=O)[C@H]2C(=O)N1Cc1ccccc1	11	.	0	5	1	.
COc1c(Br)cc([N+](=O)[O-])c(OC)c1C(=O)NC(=O)Nc1cc(Cl)cc(Cl)c1	-4	-13	1	-4	83*	85*
N=c1oc2ccc(Br)cc2cc1C(=O)NCc1ccccc1	8	-9	-2	2	0	.
CCOC(=O)c1c(NC(=O)C2c3ccccc3Oc3ccccc32)sc(C(C)=O)c1C	19	0	1	1	85*	-5	MPTP abs DR=i;MPTP counter DR=8.6*
SMILES	MC4R antag cAMP	ATG4B inh	MC4R barr agon	SMARCA2 activ	MPTP block	Rh123 counter	others
COc1cc(NC(=S)NCCC(c2ccccc2)c2ccccc2)cc(OC)c1	11	-1	0	-3	78*	92*
CN1CCC(=C2c3ccccc3Sc3ccccc32)CC1	11	4	0	-5	92*	-9	MPTP abs DR=7.3*;MPTP counter DR=>80
CCC1=NN(C(=O)c2ccc(Br)cc2)C(O)(c2ccccc2)C1 (centres undefined)	-2	2	-1	2	61*	75*
Cc1oc(-c2ccc(Cl)cc2)nc1CN1CCCC(C(=O)NC2CC2)C1 (centres undefined)	2	-5	-2	-2	6	.
C/C(N=Nc1nc2ccccc2s1)=N\Nc1ccccc1O	0	2	-7	-1	91*	54*
O=C(Nc1ccncc1)Nc1cccc(C(F)(F)F)c1	1	-4	0	-3	81*	99*
O=C(Nc1ccc(Cl)cc1)NC1CCCC1Cc1ccco1 (centres undefined)	-5	32	1	.	103*	88*
O=C(Nc1cccc([N+](=O)[O-])c1)OCc1ccc2c(c1)OCO2	.	.	.	-1	.	.
COc1ccc(C=Nn2c(-c3ccc(F)cc3)n[nH]c2=S)cc1OCc1ccccc1	.	.	.	0	.	.
CCCCCCCCCc1nc2sc3c(c2c(=O)n1NC(=O)c1ccc([N+](=O)[O-])cc1)CC(C)(C)OC3	5	7	0	3	98*	64*
NS(=O)(=O)c1ccc(CCNCc2cc(Br)ccc2OCc2ccccc2F)cc1	1	-3	2	-5	78*	66*
O=C(CCN1C(=O)/C(=C/c2ccccc2)SC1=S)N1CCCCCC1	13	5	-1	-2	77*	82*
Cc1sc(NC(=O)/C=C/c2ccco2)c(C(=O)OC(C)C)c1C	9	6	0	-2	52*	1	MPTP abs DR=>100;MPTP counter DR=>80
Cc1ccccc1NC(=O)CC1S/C(=N/c2nccs2)N(C)C1=O (centres undefined)	11	-5	1	-1	-2	.
O=C(C/C=N\OCc1ccc([N+](=O)[O-])cc1)Nc1ccc(Cl)cc1	-2	-12	-2	-1	0	.
COc1ccc(NC(=S)Nc2cccc(C(F)(F)F)c2)c(C)c1	-4	-7	0	1	78*	104*
Cc1ccc2nc(-c3cccc(SC4CCCCC4)c3)c(NCc3ccccc3)n2c1	16	26	0	-1	12	.
CCOc1ccccc1C(=O)Nc1ccc(C(=O)NCC2COc3ccccc3O2)cc1 (centres undefined)	.	.	.	-6	.	.
O=C(COC(=O)c1cncc(Br)c1)NCc1ccc(Cl)cc1	6	5	0	5	2	.
CNC(=O)Nc1ccc(Cl)cc1	4	1	1	6	96*	91*
O=C(CNC(=O)c1cccc(Br)c1)N/N=C/c1cc(Br)cc(Br)c1O	-3	10	-1	-1	66*	13
